How the values were obtained:
[1] = Inhibition of PI3K in human MCF7 cells assessed as reduction in AKT phosphorylation at residue S473 incubated for 2 hrs followed by insulin addition by ELISA; format: cell-based; conditions: MCF7, 2 h
[2] = Metabolic stability in CD-1 mouse liver microsomes assessed as parent compound remaining at 10 uM preincubated for 10 mins in water bath followed by NADPH addition and measured after 60 mins by LC-MS/MS analysis; format: ADME, Microsome; conditions: read-out: Stability
[3] = Metabolic stability in Beagle dog liver microsomes assessed as parent compound remaining at 10 uM preincubated for 10 mins in water bath followed by NADPH addition and measured after 60 mins by LC-MS/MS analysis; format: ADME, Canis lupus familiaris, Microsome; conditions: read-out: Stability
[4] = Clearance in Beagle dog cryopreserved hepatocytes incubated for 10 mins under shaking condition by LC-MS/MS analysis; format: ADME, cell-based, Canis lupus familiaris, Hepatocyte; conditions: read-out: CLH
[5] = target: T1, Phosphatidylinositol 4,5-bisphosphate 3-kinase catalytic subunit delta isoform (Homo sapiens, UniProt O00329); assay: Inhibition of PI3Kdelta in human Jeko1 cells assessed as reduction in AKT phosphorylation at residue S473 measured after 2 hrs by sandwich ELISA
T1 sequence (O00329 whole entry): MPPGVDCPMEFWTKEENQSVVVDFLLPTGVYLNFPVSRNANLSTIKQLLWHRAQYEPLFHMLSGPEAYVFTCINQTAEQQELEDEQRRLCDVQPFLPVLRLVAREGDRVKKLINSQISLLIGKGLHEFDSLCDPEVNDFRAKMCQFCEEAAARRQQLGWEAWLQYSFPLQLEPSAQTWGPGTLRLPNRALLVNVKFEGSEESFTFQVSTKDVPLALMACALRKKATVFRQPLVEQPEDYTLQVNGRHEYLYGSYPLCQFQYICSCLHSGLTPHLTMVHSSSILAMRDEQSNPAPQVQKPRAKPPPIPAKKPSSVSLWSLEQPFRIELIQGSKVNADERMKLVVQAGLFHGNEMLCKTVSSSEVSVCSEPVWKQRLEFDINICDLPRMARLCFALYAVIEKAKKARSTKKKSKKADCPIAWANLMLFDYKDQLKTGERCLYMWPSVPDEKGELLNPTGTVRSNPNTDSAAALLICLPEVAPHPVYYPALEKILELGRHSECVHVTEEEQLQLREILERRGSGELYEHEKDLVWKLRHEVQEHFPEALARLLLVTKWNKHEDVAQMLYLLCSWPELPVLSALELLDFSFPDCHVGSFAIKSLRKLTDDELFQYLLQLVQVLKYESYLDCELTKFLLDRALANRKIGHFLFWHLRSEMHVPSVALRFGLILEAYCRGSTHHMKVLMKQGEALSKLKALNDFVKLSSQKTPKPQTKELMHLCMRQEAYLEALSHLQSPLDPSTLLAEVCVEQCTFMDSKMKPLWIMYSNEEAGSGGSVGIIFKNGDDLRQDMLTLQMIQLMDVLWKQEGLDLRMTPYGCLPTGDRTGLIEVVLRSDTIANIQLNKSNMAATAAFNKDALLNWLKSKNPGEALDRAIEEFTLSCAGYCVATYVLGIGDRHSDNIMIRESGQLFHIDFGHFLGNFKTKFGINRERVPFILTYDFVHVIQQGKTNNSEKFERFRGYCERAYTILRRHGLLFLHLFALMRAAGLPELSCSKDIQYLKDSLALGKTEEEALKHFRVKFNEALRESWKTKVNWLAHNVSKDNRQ

[6] = Metabolic stability in Sprague-Dawley rat liver microsomes assessed as parent compound remaining at 10 uM preincubated for 10 mins in water bath followed by NADPH addition and measured after 60 mins by LC-MS/MS analysis; format: ADME, Microsome; conditions: read-out: Stability
[7] = Volume of distribution in Sprague-Dawley rat at 1 mg/kg, iv by HPLC analysis; format: ADME, organism-based; conditions: in vivo
[8] = Dose normalized AUC (0 to last) in Sprague-Dawley rat at 3 mg/kg, po by HPLC analysis; format: ADME, organism-based; conditions: in vivo
[9] = Clearance in CD-1 mouse cryopreserved hepatocytes incubated for 10 mins under shaking condition by LC-MS/MS analysis; format: ADME, cell-based, Hepatocyte; conditions: read-out: CLH
[10] = Volume of distribution in BALB/c mouse at 1 mg/kg, iv by HPLC analysis; conditions: in vivo
BT-474 [11] = assay: Antitumor activity against PI3KCA mutant human BT474 cells xenografted in BALB/c nude mouse assessed as tumor growth inhibition at 15 mg/kg, po administered once daily and measured after 30 days by caliper method relative to control; format: functional; conditions: BT-474, po, 720 h, read-out: TGI
[12] = Metabolic stability in cynomolgus monkey liver microsomes assessed as parent compound remaining at 10 uM preincubated for 10 mins in water bath followed by NADPH addition and measured after 60 mins by LC-MS/MS analysis; format: ADME, Macaca fascicularis, Microsome; conditions: read-out: Stability
[13] = Clearance in Sprague-Dawley rat at 1 mg/kg, iv by HPLC analysis; format: ADME, organism-based; conditions: in vivo
BT-474 [14] = assay: Antitumor activity against PI3KCA mutant human BT474 cells xenografted in BALB/c nude mouse assessed as tumor growth inhibition at 40 mg/kg, po administered once daily and measured after 30 days by caliper method relative to control; format: functional; conditions: BT-474, po, 720 h, read-out: TGI
[15] = Oral bioavailability in BALB/c mouse at 10 mg/kg by HPLC analysis; format: ADME, organism-based; conditions: in vivo
BT-474 [16] = assay: Antitumor activity against PI3KCA mutant human BT474 cells xenografted in BALB/c nude mouse assessed as tumor growth inhibition at 30 mg/kg, po administered once daily and measured after 30 days by caliper method relative to control; format: functional; conditions: BT-474, po, 720 h, read-out: TGI
[17] = target: T2, Phosphatidylinositol 4,5-bisphosphate 3-kinase catalytic subunit alpha isoform (Homo sapiens, UniProt P42336); assay: Inhibition of PI3Kalpha in human BT474 cells expressing P3KCA mutant assessed as reduction in AKT phosphorylation at residue S473 incubated for 2 hrs followed by insulin addition by ELISA; format: cell-based; conditions: bt-474
How it was run: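 Akt phosphorylation was measured in the PIK3CA mutant human breast ductal carcinoma BT-474 cell line, used as a PI3Kα-sensitive cellular readout. IC50 determined.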
Target sequence in this assay (P42336 whole entry, looked up, canonical isoform): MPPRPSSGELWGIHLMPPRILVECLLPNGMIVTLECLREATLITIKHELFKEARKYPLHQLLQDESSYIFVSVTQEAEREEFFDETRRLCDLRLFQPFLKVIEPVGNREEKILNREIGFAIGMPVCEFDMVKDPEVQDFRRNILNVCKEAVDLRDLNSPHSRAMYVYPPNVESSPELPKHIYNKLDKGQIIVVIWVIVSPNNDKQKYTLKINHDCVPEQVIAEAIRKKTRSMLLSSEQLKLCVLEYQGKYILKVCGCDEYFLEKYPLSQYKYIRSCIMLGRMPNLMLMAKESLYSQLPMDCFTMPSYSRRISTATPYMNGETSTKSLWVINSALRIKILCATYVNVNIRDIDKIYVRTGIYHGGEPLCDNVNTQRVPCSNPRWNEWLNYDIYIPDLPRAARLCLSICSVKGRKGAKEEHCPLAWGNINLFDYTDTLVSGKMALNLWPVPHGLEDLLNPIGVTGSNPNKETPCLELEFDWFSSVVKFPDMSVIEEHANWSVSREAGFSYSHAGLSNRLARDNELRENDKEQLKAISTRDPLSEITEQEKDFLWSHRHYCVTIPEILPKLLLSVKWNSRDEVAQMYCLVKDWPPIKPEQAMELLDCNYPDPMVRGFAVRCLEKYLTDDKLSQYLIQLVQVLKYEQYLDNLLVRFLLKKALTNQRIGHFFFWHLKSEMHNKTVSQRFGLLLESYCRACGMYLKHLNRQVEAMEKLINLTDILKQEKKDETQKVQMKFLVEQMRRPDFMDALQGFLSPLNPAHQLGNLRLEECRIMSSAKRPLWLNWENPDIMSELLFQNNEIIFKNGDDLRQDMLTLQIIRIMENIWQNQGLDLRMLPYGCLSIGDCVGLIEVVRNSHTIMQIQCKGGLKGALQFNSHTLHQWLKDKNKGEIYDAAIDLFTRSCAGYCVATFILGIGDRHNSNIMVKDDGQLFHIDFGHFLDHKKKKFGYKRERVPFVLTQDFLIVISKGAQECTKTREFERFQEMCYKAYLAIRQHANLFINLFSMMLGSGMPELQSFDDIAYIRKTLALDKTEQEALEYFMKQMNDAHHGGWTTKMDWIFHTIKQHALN

[18] = Clearance in BALB/c mouse at 1 mg/kg, […] by HPLC analysis; format: ADME, organism-based; conditions: in vivo
[19] = target: Phosphatidylinositol 4,5-bisphosphate 3-kinase catalytic subunit gamma isoform (Mus musculus, UniProt Q9JHG7); assay: Inhibition of PI3Kgamma in mouse RAW264.7 cells assessed as reduction in AKT phosphorylation at residue S473 treated with mouse C5a component and measured after 3 mins
Chain of Phosphatidylinositol 4,5-bisphosphate 3-kinase catalytic subunit gamma isoform (Q9JHG7 whole entry, canonical isoform): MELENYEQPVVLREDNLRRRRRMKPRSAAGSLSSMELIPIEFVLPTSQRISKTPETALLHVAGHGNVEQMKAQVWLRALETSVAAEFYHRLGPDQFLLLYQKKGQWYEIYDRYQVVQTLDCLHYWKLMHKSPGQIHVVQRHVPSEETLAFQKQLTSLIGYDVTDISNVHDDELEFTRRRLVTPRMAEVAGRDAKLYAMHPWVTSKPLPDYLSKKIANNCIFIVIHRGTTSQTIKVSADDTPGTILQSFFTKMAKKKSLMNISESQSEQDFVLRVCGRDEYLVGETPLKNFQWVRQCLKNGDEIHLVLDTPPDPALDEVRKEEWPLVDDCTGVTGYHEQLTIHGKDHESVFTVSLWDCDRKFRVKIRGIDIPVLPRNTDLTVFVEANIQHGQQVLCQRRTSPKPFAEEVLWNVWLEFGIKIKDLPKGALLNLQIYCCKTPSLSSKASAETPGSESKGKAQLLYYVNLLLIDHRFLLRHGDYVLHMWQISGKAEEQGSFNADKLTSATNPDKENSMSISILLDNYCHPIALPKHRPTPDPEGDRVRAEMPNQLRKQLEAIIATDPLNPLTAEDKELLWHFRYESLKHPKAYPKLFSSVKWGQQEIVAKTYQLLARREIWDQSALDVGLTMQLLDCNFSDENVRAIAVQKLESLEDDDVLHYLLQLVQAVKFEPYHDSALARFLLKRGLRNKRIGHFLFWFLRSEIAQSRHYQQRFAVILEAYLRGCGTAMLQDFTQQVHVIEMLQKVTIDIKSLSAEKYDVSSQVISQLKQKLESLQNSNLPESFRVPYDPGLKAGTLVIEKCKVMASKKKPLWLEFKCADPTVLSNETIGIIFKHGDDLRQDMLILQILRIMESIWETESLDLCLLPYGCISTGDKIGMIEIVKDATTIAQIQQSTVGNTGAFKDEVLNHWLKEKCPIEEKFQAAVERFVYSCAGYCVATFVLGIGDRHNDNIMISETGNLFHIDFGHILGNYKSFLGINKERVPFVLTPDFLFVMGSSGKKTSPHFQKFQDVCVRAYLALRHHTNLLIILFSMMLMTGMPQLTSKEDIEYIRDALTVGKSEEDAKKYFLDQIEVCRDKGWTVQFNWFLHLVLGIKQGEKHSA

[20] = Cmax in BALB/c mouse at 10 mg/kg, po by HPLC analysis; format: ADME, organism-based; set-up: dose 10 mg/kg, route oral; conditions: in vivo
[21] = Oral bioavailability in Sprague-Dawley rat at 3 mg/kg by HPLC analysis; format: ADME, organism-based; conditions: in vivo
[22] = target: T2, Phosphatidylinositol 4,5-bisphosphate 3-kinase catalytic subunit alpha isoform; assay: Inhibition of PI3Kalpha (unknown origin) using PIP2:3PS peptide as substrate preincubated for 15 mins followed by ATP addition at Km concentration and further incubated for 150 mins by ADP-Glo assay
Target sequence in this assay (P42336 whole entry, canonical isoform): as the sequence (P42336 whole entry, looked up, canonical isoform) above

[23] = Dose normalized AUC (0 to last) in BALB/c mouse at 10 mg/kg, po by HPLC analysis; format: ADME, organism-based; conditions: in vivo
BT-474 [24] = assay: Antitumor activity against PI3KCA mutant human BT474 cells xenografted in po dosed BALB/c nude mouse assessed as tumor growth inhibition administered once daily and measured after 30 days by caliper method; format: functional, organism-based

CNC(=O)[C@H](C)Cn1cnc2ccc(-c3cnc(OC)c(NS(=O)(=O)c4ccc(F)cc4Cl)c3)cc2c1=O
IC50 [1]: 32.9 nM | remaining at 1 h, 10 µM [2]: 32.7% | remaining at 1 h, 10 µM [3]: 53.9% | CLint scaled [4]: < 44 mL/min/kg | IC50 [5]: 183 nM | remaining at 1 h, 10 µM [6]: 32% | Vd [7]: 0.321 L/kg | AUClast/dose [8]: 2711 nM·h | CLint scaled [9]: 642 mL/min/kg | Vd [10]: 0.179 L/kg | inhibition in vivo at 15 mg/kg (BT-474 [11]): 62.5% | remaining at 1 h, 10 µM [12]: 13.7% | clearance [13]: 5.28 mL/min/kg | inhibition in vivo at 40 mg/kg (BT-474 [14]): 90.7% | bioavailability [15]: 59.4% | inhibition in vivo at 30 mg/kg (BT-474 [16]): 86% | IC50 [17]: 12.1 nM | CL/F [18]: 4.2 mL/min/kg | IC50 [19]: > 10000 nM | Cmax [20]: 37 µM | bioavailability [21]: 46.9% | IC50 [22]: 1.8 nM | AUClast/dose [23]: 3090 nM·h | TGI (BT-474 [24]): Dose-dependent effect

Source: ChEMBL document CHEMBL4619796, “Discovery of 3-Quinazolin-4(3H)-on-3-yl-2,N-dimethylpropanamides as Orally Active and Selective PI3Kα Inhibitors” (ACS Med Chem Lett, 2020)
